# Experimental data of several laboratories.
# pIC50: −log10 of the molar value.
# Organism: Leishmania donovani
# Read-out: parasite growth
Structure (SMILES),method,cell line,time,notes,endpoint,value
CCCCCCCCCCCCCCCCOP(=O)([O-])OCC[N+](C)(C)C,,,,"intracellular, amastigote",pIC50,5.74
N=C(N)c1ccc(OCCCCCOc2ccc(C(=N)N)cc2)cc1,resazurin,,72 h,promastigote,IC50,1.65 µg/mL
C[C@@H]1[C@H](O)[C@@H](C)/C=C/C=C/C=C/C=C/C=C/C=C/C=C/[C@H](O[C@@H]2O[C@H](C)[C@@H](O)[C@H](N)[C@@H]2O)C[C@@H]2O[C@](O)(C[C@@H](O)C[C@@H](O)[C@H](O)CC[C@@H](O)C[C@@H](O)CC(=O)O[C@H]1C)C[C@H](O)[C@H]2C(=O)O,resazurin,,,promastigote,IC50,0.19 µg/mL
CCC/C=C/c1cc2c(C=O)c(O)c(CC=C(C)C)cc2o1,resazurin,,48 h,promastigote,IC50,6.2 µg/mL
O=[N+]([O-])c1c(CS(=O)(=O)c2ccccc2)nc2c(Br)cc(Br)cn12,MTT,,72 h,promastigote,pIC50,5.74
Cc1cc(NC(=O)Nc2ccc3c(c2)OC(F)(F)O3)cc(C(F)(F)F)n1,,,,"intracellular, amastigote",pIC50,6.07
C[C@@H]1[C@H](O)[C@@H](C)/C=C/C=C/C=C/C=C/C=C/C=C/C=C/[C@H](O[C@@H]2O[C@H](C)[C@@H](O)[C@H](N)[C@@H]2O)C[C@@H]2O[C@](O)(C[C@@H](O)C[C@@H](O)[C@H](O)CC[C@@H](O)C[C@@H](O)CC(=O)O[C@H]1C)C[C@H](O)[C@H]2C(=O)O,resazurin,,72 h,promastigote,IC50,0.57 µg/mL
C[C@@H]1[C@H](O)[C@@H](C)/C=C/C=C/C=C/C=C/C=C/C=C/C=C/[C@H](O[C@@H]2O[C@H](C)[C@@H](O)[C@H](N)[C@@H]2O)C[C@@H]2O[C@](O)(C[C@@H](O)C[C@@H](O)[C@H](O)CC[C@@H](O)C[C@@H](O)CC(=O)O[C@H]1C)C[C@H](O)[C@H]2C(=O)O,,THP-1,5 days,"intracellular, amastigote",pIC50,6.40
CCCCCCCCCCCCCCCCOP(=O)([O-])OCC[N+](C)(C)C,,,,promastigote,pIC50,5.37
c1ccc(CN2CCN(c3nc(-c4ccccn4)nc4ccccc34)CC2)cc1,,THP-1,,"intracellular, amastigote",pIC50,5.38
N=C(N)c1ccc(OCCCCCOc2ccc(C(=N)N)cc2)cc1,resazurin,,48 h,promastigote,IC50,1 µg/mL
c1ccc(CNc2nc(-c3ccccn3)nc3ccccc23)cc1,,THP-1,,"intracellular, amastigote",pIC50,5.66
COc1cc(NC(C)CCCN)c2ncccc2c1 (centres unmarked),resazurin,,,promastigote,IC50,19.9 µg/mL
Fc1cccc(Nc2nc(-c3ccccn3)nc3ccccc23)c1,,THP-1,,"intracellular, amastigote",pIC50,5.85
COc1cc(NC(C)CCCNCCNCCNCCCC(C)Nc2cc(OC)cc3cccnc23)c2ncccc2c1.Cl.Cl (centres unmarked),resazurin,,,promastigote,IC50,2.99 µg/mL
c1ccc(-c2nc(N3CCCC3)c3ccccc3n2)nc1,imaging,THP-1,,"intracellular, amastigote",pIC50,5.89
N=C(N)c1ccc(OCCCCCOc2ccc(C(=N)N)cc2)cc1,,,,promastigote,pIC50,6.19
